Assay results: ChEMBL document CHEMBL1153988 (J Med Chem, 2009)
Active and inactive are the calls of the source. The calls are words filed in the database; no cut-off is given here.

Legend:
Mus musculus [1] = experiment: Teratogenic effect in SWV mouse assessed as number of implants at 502 mg/kg, ip administered on morning of day 8 of gestation; format: toxicity, organism-based; set-up: dose 502 mg/kg, route intraperitoneal; settings: in vivo
Procedure, shortened: (§1)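 Inbred SWV mouse strain highly susceptible to VPA-induced neural tube defects. Each dam received a single ip injection on gestation day 8.5, dosed within 1.8-4.2 mmol/kg, against a control of 25% aqueous Cremophor EL. Groups were compared with the control, and with the matched VPA sodium-salt dose, by Fisher's exact test (p < 0.05).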

Mus musculus [2] = experiment: Neurotoxicity in CF1 albino mouse at 30 mg/kg, ip after 0.5 hrs; format: toxicity, organism-based; set-up: dose 30 mg/kg, route intraperitoneal; settings: in vivo
Procedure, shortened: (§2)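 Male CF no. 1 albino mice (18-25 g) received a single ip dose as a suspension in 0.5% methylcellulose. The read-out was the number of animals showing neurotoxicity (minimal motor impairment) over the number tested.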

Rattus norvegicus [3] = experiment: Anticonvulsant activity in po dosed albino Sprague-Dawley rat assessed as protection against maximal electroshock-induced seizures; format: functional
Mus musculus [4] = experiment: Anticonvulsant activity in CF1 albino mouse assessed as protection against maximal electroshock-induced seizures at 100 mg/kg, ip after 0.5 hrs; format: functional, organism-based; set-up: dose 100 mg/kg
Procedure, shortened: (§3)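 Adult male CF no. 1 albino mice (18-25 g). Test compound suspended in 0.5% methylcellulose and given intraperitoneally at 0.01 mL/g body weight. Maximal electroshock challenge at the stated time. Read-out is the number of animals protected over the number tested; neurotoxicity is scored in parallel.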

Rattus norvegicus [5] = species: Rattus norvegicus; experiment: Protective index, ratio of TD50 for albino Sprague-Dawley rat to ED50 for scMet-induced albino Sprague-Dawley rat seizure model; format: functional
Procedure, shortened: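 Protective index is the rat TD50 (minimal motor impairment) divided by the ED50 in the MES or sc pentylenetetrazol test. Male Sprague-Dawley rats were dosed orally in 0.5% methylcellulose, and both values came from probit analysis.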

Mus musculus [6] = species: Mus musculus; experiment: Protective index, ratio of TD50 for CF1 albino mouse to ED50 for 32 mA current-induced CF1 albino mouse seizure model; format: functional
Procedure, shortened: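 Protective index is the mouse TD50 (minimal motor impairment) divided by the 6 Hz test ED50 at 32 or 44 mA. Male CF no. 1 mice were dosed ip in 0.5% methylcellulose, and values came from probit analysis.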

Rattus norvegicus [7] = experiment: Anticonvulsant activity in albino Sprague-Dawley rat assessed as protection against maximal electroshock-induced seizures at 50 mg/kg, po after 15 mins; format: functional
Procedure, shortened: (§4)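 Adult male Sprague-Dawley albino rats (100-150 g) dosed orally with compound suspended in 0.5% methylcellulose (0.04 mL per 10 g). Maximal electroshock challenge at the stated time. Protection is scored in 25% steps as the fraction of animals protected, with neurotoxicity recorded in parallel.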

Mus musculus [8] = experiment: Anticonvulsant activity in ip dosed CF1 albino mouse assessed as protection against maximal electroshock-induced seizures; format: functional
Procedure, shortened: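 Male CF no. 1 albino mice (18-25 g) were dosed ip in 0.5% methylcellulose and tested by maximal electroshock. Doses were varied to give 3-4 points between 0% and 100% protection. ED50 with 95% confidence interval came from probit analysis.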

Rattus norvegicus [9] = experiment: Anticonvulsant activity in albino Sprague-Dawley rat assessed as protection against scMet-induced seizures at 50 mg/kg, po after 15 mins; format: functional
Procedure, shortened: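 Male Sprague-Dawley albino rats (100-150 g) were given the compound orally as a suspension in 0.5% methylcellulose. Seizures were induced by subcutaneous pentylenetetrazol, dissolved in 0.9% saline as a 2.82% solution. The read-out was animals protected over animals tested.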

Mus musculus [10] = experiment: Teratogenic effect in SWV mouse assessed as number of implants at 336 mg/kg, ip administered on morning of day 8 of gestation; format: toxicity, organism-based; set-up: dose 336 mg/kg, route intraperitoneal; settings: in vivo; procedure, shortened: as §1
Mus musculus [11] = experiment: Teratogenic effect in SWV mouse assessed as number of implants at 671 mg/kg, ip administered on morning of day 8 of gestation; format: toxicity, organism-based; set-up: dose 671 mg/kg, route intraperitoneal; settings: in vivo; procedure, shortened: as §1
Mus musculus [12] = experiment: Anticonvulsant activity in CF1 albino mouse assessed as protection against maximal electroshock-induced seizures at 30 mg/kg, ip after 0.5 hrs; format: functional, organism-based; set-up: dose 30 mg/kg; procedure, shortened: as §3
Mus musculus [13] = experiment: Anticonvulsant activity in CF1 albino mouse assessed as protection against maximal electroshock-induced seizures at 100 mg/kg, ip after 4 hrs; format: functional, organism-based; set-up: dose 100 mg/kg; procedure, shortened: as §3
Rattus norvegicus [14] = experiment: Anticonvulsant activity in albino Sprague-Dawley rat assessed as protection against maximal electroshock-induced seizures at 50 mg/kg, po after 4 hrs; format: functional, organism-based; set-up: dose 50 mg/kg; procedure, shortened: as §4
Mus musculus [15] = experiment: Anticonvulsant activity in CF1 albino mouse assessed as protection against scMet-induced seizures at 30 mg/kg, ip after 0.5 hrs; format: functional, organism-based; set-up: dose 30 mg/kg
Procedure, shortened: (§5)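 Adult male CF no. 1 albino mice (18-25 g) dosed intraperitoneally with compound suspended in 0.5% methylcellulose (0.01 mL/g). Convulsant challenge given subcutaneously as a 0.85% pentylenetetrazol solution in 0.9% saline. Read-out is animals protected over animals tested, with neurotoxicity scored in parallel.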

Mus musculus [16] = experiment: Neurotoxicity in CF1 albino mouse assessed as minimal motor impairment at 60 mg/kg, ip; format: toxicity, organism-based; set-up: dose 60 mg/kg, route intraperitoneal; settings: in vivo; procedure, shortened: as §2
Mus musculus [17] = experiment: Anticonvulsant activity in CF1 albino mouse assessed as protection against 44 mA-current-induced seizure at 25 mg/kg, ip by 6Hz psychomotor seizure test; format: functional, organism-based; set-up: dose 25 mg/kg
Procedure, shortened: (§6)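 6 Hz psychomotor seizure test in male CF no. 1 mice, with compound given ip as a 0.5% methylcellulose suspension. Groups of 8 animals per dose. The 32 mA test used 25, 70 and 130 mg/kg; the 44 mA test used 25, 50, 75 and 100 mg/kg. ED50 and 95% confidence interval were obtained by probit analysis.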

Rattus norvegicus [18] = experiment: Anticonvulsant activity in albino Sprague-Dawley rat assessed as protection against maximal electroshock-induced seizures at 100 mg/kg, po; format: functional, organism-based; set-up: dose 100 mg/kg; procedure, shortened: as §4
Rattus norvegicus [19] = experiment: Anticonvulsant activity in albino Sprague-Dawley rat assessed as protection against maximal electroshock-induced seizures at 50 mg/kg, po after 2 hrs; format: functional; procedure, shortened: as §4
Mus musculus [20] = experiment: Teratogenic effect in SWV mouse assessed as live fetuses at 502 mg/kg, ip administered on morning of day 8 of gestation; format: toxicity, organism-based; set-up: dose 502 mg/kg, route intraperitoneal; settings: in vivo
Rattus norvegicus [21] = experiment: Neurotoxicity in albino Sprague-Dawley rat at 50 mg/kg, po; format: toxicity, organism-based; set-up: dose 50 mg/kg, route oral; settings: in vivo
Procedure, shortened: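 Neurotoxicity was scored in male Sprague-Dawley albino rats (100-150 g) dosed orally with a suspension in 0.5% methylcellulose. The read-out was the fraction of animals showing neurotoxicity (minimal motor impairment).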

Mus musculus [22] = experiment: Teratogenic effect in SWV mouse assessed as resorptions at 502 mg/kg, ip administered on morning of day 8 of gestation; format: toxicity, organism-based; set-up: dose 502 mg/kg, route intraperitoneal; settings: in vivo; procedure, shortened: as §1
Rattus norvegicus [23] = experiment: Anticonvulsant activity in albino Sprague-Dawley rat assessed as protection against maximal electroshock-induced seizures at 50 mg/kg, po after 30 mins; format: functional; procedure, shortened: as §4
Mus musculus [24] = experiment: Anticonvulsant activity in CF1 albino mouse assessed as protection against scMet-induced seizures at 100 mg/kg, ip after 4 hrs; format: functional, organism-based; set-up: dose 100 mg/kg; procedure, shortened: as §5
Mus musculus [25] = experiment: Anticonvulsant activity in CF1 albino mouse assessed as protection against 32 mA-current-induced seizure at 130 mg/kg, ip by 6Hz psychomotor seizure test; format: functional, organism-based; set-up: dose 130 mg/kg; procedure, shortened: as §6
Mus musculus [26] = experiment: Neurotoxicity in CF1 albino mouse at 30 mg/kg, ip after 4 hrs; format: toxicity, organism-based; set-up: dose 30 mg/kg, route intraperitoneal; settings: in vivo; procedure, shortened: as §2
Rattus norvegicus [27] = experiment: Anticonvulsant activity in albino Sprague-Dawley rat assessed as protection against scMet-induced seizures at 2 mg/kg, po; format: functional, organism-based; set-up: dose 2 mg/kg
Procedure, shortened: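 Oral dosing of male Sprague-Dawley rats (100-150 g) with compound in 0.5% methylcellulose. Convulsant challenge given subcutaneously as a 2.82% pentylenetetrazol solution in 0.9% saline. Groups of about 8 rats per dose. For quantitation, doses spanning 0% to 100% protection were fitted by probit analysis to give ED50 with 95% confidence interval.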

`CC1(C)C(C)(C)C1(F)C(N)=O` was tested. Which Activity (Mus musculus [1]) did it give?
Its Activity is 127.

What about the Activity (Mus musculus [2]) of the same compound?
Its Activity is “Non-toxic”.

What about the ED50 (Rattus norvegicus [3]) of the same compound?
The ED50 was greater than 100 mg/kg.

And the Activity (Mus musculus [4])?
Its Activity is “Non-toxic”.

And the PI (Rattus norvegicus [5])?
Its PI is 20.

What about the PI (Mus musculus [6]) of the same compound?
The PI was 2.1.

What about the Activity (Rattus norvegicus [7]) of the same compound?
The Activity was “inactive”.

And the ED50 (Mus musculus [8])?
Its ED50 is greater than 200 mg/kg.

What about the Activity (Rattus norvegicus [9]) of the same compound?
The Activity was 100%.

And the Activity (Mus musculus [10])?
Its Activity is 112.

What about the Activity (Mus musculus [11]) of the same compound?
The Activity was 55.

And the Activity (Mus musculus [12])?
The Activity was “Non-toxic”.

And the Activity (Mus musculus [13])?
Its Activity is “Non-toxic”.

And the Activity (Rattus norvegicus [14])?
Its Activity is “inactive”.

What about the Activity (Mus musculus [15]) of the same compound?
The Activity was “Non-toxic”.

What about the Activity (Mus musculus [16]) of the same compound?
The Activity was “Non-toxic”.

And the Activity (Mus musculus [17])?
The Activity was “inactive”.

And the Activity (Rattus norvegicus [18])?
Its Activity is “inactive”.

What about the Activity (Rattus norvegicus [19]) of the same compound?
The Activity was “inactive”.

And the Activity (Mus musculus [20])?
The Activity was 73.2%.

What about the Activity (Rattus norvegicus [21]) of the same compound?
Its Activity is “Not Active”.

What about the Activity (Mus musculus [22]) of the same compound?
Its Activity is 26.8%.

And the Activity (Rattus norvegicus [23])?
The Activity was “inactive”.

What about the Activity (Mus musculus [24]) of the same compound?
Its Activity is “Non-toxic”.

And the Activity (Mus musculus [25])?
The Activity was “Active”.

And the Activity (Mus musculus [26])?
Its Activity is “Non-toxic”.

And the Activity (Rattus norvegicus [27])?
Its Activity is “inactive”.
